Measurements gathered from unrelated publications.
Protocols differ between the studies behind these lines.
gyrA: DNA gyrase subunit A (gyrA, Escherichia coli K-12, UniProt P0AES4)
gag-pol reverse transcriptase: Gag-Pol polyprotein, reverse transcriptase (gag-pol, Human immunodeficiency virus 1, UniProt P03366)
PRMT6: Protein arginine N-methyltransferase 6 (PRMT6, Homo sapiens, UniProt Q96LA8)
EP300: Histone acetyltransferase p300 (EP300, Homo sapiens, UniProt Q09472)
PDE2A: cGMP-dependent 3',5'-cyclic phosphodiesterase (PDE2A, Homo sapiens, UniProt O00408)

CC(C)Oc1c(NC(=O)c2ccc(NC(=O)[C@H](CC(N)=O)NC(=O)c3ccc(NC(=O)c4ccc(C#N)cc4)cc3)cc2)ccc(C(=O)Nc2ccncc2)c1O
IC50 (gyrA; enzyme activity; inhibitor): 900 nM

N=C(N)NC(=O)c1nc(Cl)c(N)nc1N
IC50 (delm-1 (Caenorhabditis elegans, UniProt O45402); ion current; two-electrode voltage clamp; oocytes): 120000 nM

CCCC(CCC)C(=O)O
IC50 (Aldo-keto reductase family 1 member A1 (AKR1A1, Homo sapiens, UniProt P14550); enzyme activity; inhibitor; absorbance; pH 6.2): 53200 nM

N#Cc1ccc(Nc2nc(N)cc(Oc3ccc(-c4ccccc4)cc3)n2)cc1
IC50 (gag-pol reverse transcriptase; enzyme activity; inhibitor): 570 nM

Cc1cc(C)cc(S(=O)(=O)c2c(C(=O)NCCCNS(=O)(=O)c3ccc(Br)cc3)[nH]c3ccc(Cl)cc23)c1
IC50 (gag-pol reverse transcriptase; enzyme activity; inhibitor; ELISA): 160 nM

N#Cc1ccc(Nc2nc(N)cc(Oc3ccc(-c4ccc(C#N)cc4)cc3C(F)(F)F)n2)cc1
IC50 (gag-pol reverse transcriptase; enzyme activity; inhibitor): 70 nM

CC(C)Oc1c(NC(=O)c2ccc(NC(=O)[C@H](CC(N)=O)NC(=O)c3ccc(NC(=O)C(C)Sc4ccc(C#N)cc4)cc3)cc2)ccc(C(=O)Nc2ccc(C(=O)O)cc2)c1O (some centres unmarked)
IC50 (gyrA; enzyme activity; inhibitor): 800 nM

COc1ccc(-c2oc3ncnc(NCc4ccccc4)c3c2-c2ccc(OC)cc2)cc1
IC50 (Receptor tyrosine-protein kinase erbB-2 (ERBB2, Homo sapiens, UniProt P04626, D769Y); enzyme activity; inhibitor; radiometric): 790 nM

N#Cc1ccc(Nc2nc(N)cc(Oc3ccc(-c4ccc(F)cc4)cc3F)n2)cc1
IC50 (gag-pol reverse transcriptase; enzyme activity; inhibitor): 60 nM

CC[C@@H](C(=O)Nc1ccc(C(N)=O)c(F)c1)n1cc(OC)c(-c2cc(Cl)ccc2-n2cc(C(F)(F)F)nn2)cc1=O
IC50 (Plasminogen (PLG, Homo sapiens, UniProt P00747); enzyme activity; inhibitor): 2100 nM

Cc1cc(C)cc(S(=O)(=O)c2c(C(=O)NCCCCNS(=O)(=O)c3ccccc3)[nH]c3ccc(Cl)cc23)c1
IC50 (gag-pol reverse transcriptase; enzyme activity; inhibitor; ELISA): 130 nM

O=C(Nc1cccc2[nH]ccc12)c1ccccc1
IC50 (Alpha-synuclein, monomer (SNCA, Homo sapiens, UniProt P37840); amyloid aggregation; inhibitor; fluorescence): ~12900 nM

CC(C)Oc1c(NC(=O)c2ccc(NC(=O)[C@H](CC(N)=O)NC(=O)c3ccc(NC(=O)c4ccc5c(c4)COC5=O)cc3)cc2)ccc(C(=O)Nc2ccc(C(=O)O)cc2)c1O
IC50 (gyrA; enzyme activity; inhibitor): 1400 nM

C(/C=C/c1sc2c3ccccc3ccc2[n+]1CCCc1ccccc1)=C1/Sc2c(ccc3ccccc23)N1CCCc1ccccc1
IC50 (PRMT6; enzyme activity; inhibitor; radiometric): 1500 nM

CCCCCCCc1ccc(CCc2cccc(O)c2C(=O)O)cc1
IC50 (EP300; enzyme activity; inhibitor; radiometric): > 200000 nM

CC(C)Oc1c(NC(=O)c2ccc(NC(=O)[C@H](CC(N)=O)NC(=O)c3ccc(NC(=O)c4ccc([N+](=O)[O-])c5cccnc45)cc3)cc2)ccc(C(=O)Nc2ccc(C(=O)O)cc2)c1O
IC50 (gyrA; enzyme activity; inhibitor): 300 nM

CCCCN1/C(=C/C=C/c2sc3ccc(Br)cc3[n+]2CCCC)Sc2ccc(Br)cc21
IC50 (PRMT6; enzyme activity; inhibitor; radiometric): 3150 nM

CC(C)Oc1c(NC(=O)c2ccc(NC(=O)[C@H](CC(N)=O)NC(=O)c3ccc(NC(=O)c4ccc(C#N)c(F)c4)cc3)cc2)ccc(C(=O)Nc2ccc(C(=O)O)cc2)c1O
IC50 (gyrA; enzyme activity; inhibitor): 400 nM

COc1ccc(C2=NN(C3CCCCCC3)C(=O)[C@@H]3CC=CC[C@H]23)cc1-c1ccc(C(N)=O)cc1 (relative stereo)
IC50 (PDE2A; enzyme activity; inhibitor): 3980 nM

CC(C)Oc1c(NC(=O)c2ccc(NC(=O)[C@H](CC(N)=O)NC(=O)c3ccc(NC(=O)c4ccc(NC(N)=O)cc4)cc3)cc2)ccc(C(=O)Nc2ccc(C(=O)O)cc2)c1O
IC50 (gyrA; enzyme activity; inhibitor): 8700 nM

Cc1cc(C)cc(S(=O)(=O)c2c(C(=O)NCCNS(=O)(=O)c3ccc(Cl)cc3)[nH]c3ccc(Cl)cc23)c1
IC50 (gag-pol reverse transcriptase; enzyme activity; inhibitor; ELISA): 55 nM

N#Cc1ccc(Nc2nc(N)cc(Oc3ccc(-c4ccc(C#N)c(F)c4)cc3F)n2)cc1
IC50 (gag-pol reverse transcriptase; enzyme activity; inhibitor): 70 nM

CCn1ncc2c1-c1cnc(N)c(c1)O[C@H](C)c1cc(F)ccc1-c1nn(C)nc1C2
IC50 (STE20-like serine/threonine-protein kinase (SLK, Homo sapiens, UniProt Q9H2G2); enzyme activity; inhibitor; radiometric): 336 nM

COc1ncc(CNc2c(CO)cnc3c(C4CC4)cc(C#N)cc23)cc1Cl
IC50 (PDE2A; enzyme activity; inhibitor): > 10000 nM

CC/C(=N\NC(=O)C(C)Nc1ccccc1)c1ccc(O)c(C)c1O (centres unmarked)
IC50 (cAMP-dependent protein kinase catalytic subunit alpha (PRKACA, Homo sapiens, UniProt P17612); enzyme activity; inhibitor): 22.5 nM

Cc1cc(C)cc(S(=O)(=O)c2c(C(=O)NCCCCCNS(=O)(=O)c3ccccc3)[nH]c3ccc(Cl)cc23)c1
IC50 (gag-pol reverse transcriptase; enzyme activity; inhibitor; ELISA): 120 nM

N#Cc1ccc(Nc2nc(N)cc(Oc3ccc(-c4ccc(C#N)cc4)c(C(F)(F)F)c3)n2)cc1
IC50 (gag-pol reverse transcriptase; enzyme activity; inhibitor): 90 nM

Cc1ccc(S(=O)(=O)NCCCNC(=O)c2[nH]c3ccc(Cl)cc3c2S(=O)(=O)c2cc(C)cc(C)c2)cc1
IC50 (gag-pol reverse transcriptase; enzyme activity; inhibitor; ELISA): 160 nM

CCOCc1nc(O)c(-c2nnc(Cc3ccc(Cl)cn3)o2)c(O)c1-c1c(OC)cccc1OC
IC50 (Alpha-2A adrenergic receptor (ADRA2A, Homo sapiens, UniProt P08913); ligand displacement; radioligand): > 30000 nM

CC(=O)N[C@@H]1[C@@H](O)[C@H](O)[C@@H](CO)S[C@@H]1OP(=O)(O)OP(=O)(O)OC[C@H]1O[C@@H](n2ccc(=O)[nH]c2=O)[C@H](O)[C@@H]1O
IC50 (UDP-N-acetylglucosamine--peptide N-acetylglucosaminyltransferase 110 kDa subunit (OGT, Homo sapiens, UniProt O15294); enzyme activity; inhibitor): 78800 nM

Cc1ccc(S(=O)(=O)NCCNC(=O)c2[nH]c3ccc(Cl)cc3c2S(=O)(=O)c2cc(C)cc(C)c2)cc1
IC50 (gag-pol reverse transcriptase; enzyme activity; inhibitor; ELISA): 75 nM

N#Cc1ccc(Nc2nc(N)cc(Oc3ccc(-c4ccc(C#N)cc4)c(Cl)c3)n2)cc1
IC50 (gag-pol reverse transcriptase; enzyme activity; inhibitor): 40 nM

CC(C)Oc1c(NC(=O)c2ccc(NC(=O)[C@H](CC(N)=O)NC(=O)c3ccc(NC(=O)CCc4ccc(C#N)cc4)cc3)cc2)ccc(C(=O)Nc2ccc(C(=O)O)cc2)c1O
IC50 (gyrA; enzyme activity; inhibitor): 1000 nM

N#Cc1ccc(Nc2nc(N)cc(Oc3ccc(-c4ccccc4F)cc3F)n2)cc1
IC50 (gag-pol reverse transcriptase; enzyme activity; inhibitor): 50 nM

O=C1NC(=O)/C(=C/c2ccc(OCCNc3nc4c(cnn4C4CCCC4)c(=O)[nH]3)c(F)c2)S1
IC50 (PDE2A; enzyme activity; inhibitor): 58 nM

N#Cc1ccc(Nc2nc(N)cc(Oc3c(F)cc(-c4cccc(F)c4)cc3F)n2)cc1
IC50 (gag-pol reverse transcriptase; enzyme activity; inhibitor): 70 nM

COc1ccc(S(=O)(=O)ON=C2C=C(C)C(=O)C(C)=C2)cc1
IC50 (EP300; enzyme activity; inhibitor; fluorescence): 1980 nM

Cc1cc(C)cc(S(=O)(=O)c2c(C(=O)NCCCNS(=O)(=O)c3cccs3)[nH]c3ccc(Cl)cc23)c1
IC50 (gag-pol reverse transcriptase; enzyme activity; inhibitor; ELISA): 190 nM

COc1ccc2c(Oc3ccc4c(C(=O)Nc5ccccc5N)cccc4c3)ccnc2c1
IC50 (Receptor tyrosine-protein kinase erbB-2 (ERBB2, Homo sapiens, UniProt P04626); enzyme activity; inhibitor): > 500 nM

Cc1cc(C)cc(S(=O)(=O)c2c(C(=O)NCCCCNS(=O)(=O)c3cccs3)[nH]c3ccc(Cl)cc23)c1
IC50 (gag-pol reverse transcriptase; enzyme activity; inhibitor; ELISA): 190 nM

CC(C)Oc1c(NC(=O)c2ccc(NC(=O)[C@H](CC(N)=O)NC(=O)c3cccc(-c4cccc(C#N)c4)c3)cc2)ccc(C(=O)Nc2ccc(C(=O)O)cc2)c1O
IC50 (gyrA; enzyme activity; inhibitor): > 50000 nM
